Assay outcomes (PubChem)
The list is not random: actives were taken first. Their share in the collection is about 2%.
TDP2 inh: TDP2 (human) inhibition, absorbance primary screen | recombinant TDP2, T5PNP hydrolysis, p-nitrophenol absorbance 415 nm | inhibition, % at 12.8 µM | 0.34% of 370,000 active | AID 720702;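 active = inhibition above the mean of all tested compounds plus 3 SD, set per campaign, cut at about 25% in these data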;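 note: 0% = DMSO with enzyme and 100% = buffer with substrate but no TDP2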
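Evaluation: % inhibition relative to enzyme-containing and enzyme-free wells. Material: recombinant human TDP2. Benchmarks: enzyme-free and DMSO wells. Timing: enzyme reaction with compound for 2 h at 37 °C. Compound dosing: 12.8 µM only. Measured by: p-Nitrophenol epi absorbance. Reagent: T5PNP substrate at 5 mM, a TopII-DNA adduct mimic. Replication: single well per compound.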
PAD4 FP inh: blocks human protein arginine deiminase 4. recombinant PAD4, RCA probe fluorescence polarization. inhibition, % at 6.36 µM. AID 485272. 0.41% of 330,000 active;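 active = percent inhibition above a cutoff equal to the mean of all tested compounds plus 3 SD, cut at about 15% in these data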;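 note: 0% = PAD4 with RCA probe and DMSO and 100% = probe without PAD4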
mABHD4 FP: inhibits mouse alpha/beta hydrolase domain 4. 0.54% of 370,000 active. purified mABHD4, FP-Rh probe fluorescence polarization. AID 720543. inhibition, % at 8.92 µM;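 active = inhibition exceeding the mean over every tested compound plus 3 SD, cut at about 30% in these data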;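 note: 0% = plate median of compound wells and 100% = S159A mutant with DMSO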
Target sequence (Q8VD66 whole entry, looked up, the tested form may be a part): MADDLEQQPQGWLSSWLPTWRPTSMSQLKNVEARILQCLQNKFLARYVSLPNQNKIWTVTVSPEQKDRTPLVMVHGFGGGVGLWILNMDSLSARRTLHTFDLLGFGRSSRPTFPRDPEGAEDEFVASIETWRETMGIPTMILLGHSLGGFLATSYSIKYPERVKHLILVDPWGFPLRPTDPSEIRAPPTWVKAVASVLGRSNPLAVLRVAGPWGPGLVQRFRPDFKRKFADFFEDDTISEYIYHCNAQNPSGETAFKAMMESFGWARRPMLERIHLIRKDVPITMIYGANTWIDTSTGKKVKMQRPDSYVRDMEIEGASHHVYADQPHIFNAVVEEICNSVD
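Assay system: Wild-type mouse ABHD4 protein | Medium: HEPES pH 7.0 buffer, 150 mM NaCl, 0.01% Pluronic F-127 | Incubation: Enzyme–compound pre-incubation 45 min, then probe 60 min, both 25 °C | Technique: Fluorescence polarization with parallel and perpendicular emission, 525/598 nm | Evaluation: % inhibition of FP-Rh probe binding versus controls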
HTRA1 inhibitor: blocks human HTRA1 serine peptidase. inhibition, % at 5.96 µM. 0.5% of 340,000 active. recombinant HTRA1, FP-rhodamine activity-based probe, fluorescence polarization. Q92743; in the data active = inhibition above about 36%;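 note: 0% = enzyme with DMSO and 100% = wells lacking enzyme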
TCR CD3 inh: human TCR-CD3 binding inhibition; TAMRA-labeled TCR probe fluorescence, biochemical; inhibition, % at 9.4 µM; 0.37% of 360,000 active; in the data active = inhibition above about 19%;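 note: recombinant mutant TCR 2C K166C tagged with TAMRA read by polarization; 0% = receptor in buffer alone and 100% = receptor with positive control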
SIAE primary: blocks human sialic acid acetylesterase; Q9HAT2; SIAE FP-Rh probe binding, fluorescence polarization; inhibition, % at 9.66 µM; 0.69% of 370,000 active; AID 1053197;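 active = inhibition above a cutoff: mean of compounds within the control limits plus 3 SD of those, cut at about 17% in these data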;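 note: 0% = plate median of compound wells and 100% = probe without SIAE protein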
SIAE inh conf: human SIAE inhibition, confirmation | shares compounds with SIAE primary | inhibition, % at 9.66 µM | SIAE FP-Rh activity-based probe, fluorescence polarization | 13% of 2,300 active;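 active = mean inhibition of the replicates above the hit cutoff set in the primary screen, cut at about 17% in these data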;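 note: 0% = SIAE with DMSO and probe and 100% = probe without SIAE; inhibitors lower polarization as more probe stays unbound to SIAE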
An asterisk follows results filed as active; x = no result shown.

SMILES	TDP2 inh	PAD4 FP inh	mABHD4 FP	HTRA1 inhibitor	TCR CD3 inh	SIAE primary	SIAE inh conf
COC(=O)c1cc(OC)nc(OC)c1	3	3	0	4	-10	-7	x
CCN1C(=O)[C@@H]2[C@@H]3CN(S(=O)(=O)c4ccc(C)cc4)[C@@H](c4ccccc4F)[C@@H]3C(=O)C[C@@H]2C1=O	1	x	6	x	-3	-5	x
CS(=O)(=O)N(CC(=O)NCCSC1CCCCC1)c1cccc(F)c1	-6	-2	8	0	-2	18*	1
O=C(CSc1nnc(SCc2cccc3ccccc23)s1)N/N=C/c1c[nH]c2ccccc12	-1	4	-8	-28	8	30*	0
O=C(Nc1cccc(S(=O)(=O)N2CCOCC2)c1)c1cn(-c2ccccc2)nc1-c1ccc(F)cc1	-3	2	1	3	0	23*	-22
O=C(Cn1cnc2c(cnn2-c2ccccc2)c1=O)c1ccc(Cl)cc1	6	-2	10	2	-5	39*	0
COc1ccccc1C(=O)N1CCN(C(=O)[C@H]2O[C@@H](n3cnc(C(N)=O)n3)[C@H](O)[C@@H]2O)CC1	2	x	0	x	1	19*	13
CC(=O)c1cc(C#N)c(SCc2ccc([N+](=O)[O-])cc2)nc1C	12	-3	1	-1	-1	1	x
COc1ccc2c(c1)C(=O)C1(CC2)OC1c1cccnc1 (centres undefined)	-3	x	1	-5	-4	2	x
O=[N+]([O-])c1ccc(NC2CCCC2)cc1	-1	-3	4	-9	3	19*	1
Cc1ccccc1-c1nn(-c2ccc(F)cc2F)cc1CNCCCN(C)C	-2	1	2	4	12	18*	7
COC(=O)C1CCCCN1C(=O)c1ccc2oc(C(C)C)nc2c1 (centres undefined)	-8	-7	3	1	0	17*	6
Cc1cc(C)nc(SCC(=O)Nc2ncc3c(n2)CCCC3=O)n1	0	2	5	10	2	47*	-5
O=C(NNC(=O)C1CC1c1ccccc1)c1cccc([N+](=O)[O-])c1 (centres undefined)	9	-1	-1	4	-1	18*	1
CC1(c2ccc(Cl)cc2Cl)NC(=O)N(CC(=O)Nc2ccc3[nH]c(=O)[nH]c3c2)C1=O (centres undefined)	16	-4	2	-3	11	24*	2
O=C(c1ccccc1F)N1CCN(c2ccccc2F)CC1	6	-1	-2	4	12	-2	x
CC1(C)CC(=O)C2=C(C1)N1C(=C(C#N)C2c2ccc(Cl)cc2)N=C(N)c2ccccc21 (centres undefined)	7	2	23	-42	-9	20*	1
CCN(c1ccccc1)S(=O)(=O)c1ccc(C(=O)N2CC(C)CC(C)C2)cc1 (centres undefined)	9	6	7	-3	-3	2	x
O=[N+]([O-])c1ccc2c(c1)C=C1CCCCC1(N1CCCC1)O2 (centres undefined)	1	-2	-3	0	-3	21*	-3
CCCCc1ccc(C2C3=C(CC(C)(C)CC3=O)NC3=C2C(=O)c2ccccc23)cc1 (centres undefined)	-11	-5	16	11	2	19*	8
Cc1ccc(NC(=S)Nc2ccc(S(=O)(=O)Nc3ncccn3)cc2)cc1Cl	x	-3	x	x	x	x	x
C[C@H](CO)N1C[C@H](C)[C@@H](CN(C)S(=O)(=O)c2ccc(C#N)cc2)OCc2cnnn2CCCC1=O	8	x	4	14	1	4	x
Cn1cnc([N+](=O)[O-])c1S(=O)(=O)Oc1ccc(Cl)cc1	10	x	-3	4	-6	0	x
O=C(CCN1C(=O)[C@@H]2Cc3ccccc3CN2C1=O)N[C@H](C(=O)O)c1ccccc1	1	-1	-2	2	11	-4	x
NC(=O)c1nsc(C(=O)N(Cc2ccccc2Cl)C(C(=O)NCC2CCCO2)c2ccc(O)cc2)c1N (centres undefined)	-3	x	0	-1	-1	20*	0
SMILES	TDP2 inh	PAD4 FP inh	mABHD4 FP	HTRA1 inhibitor	TCR CD3 inh	SIAE primary	SIAE inh conf
CC(C)CC(=O)N1CCN(S(=O)(=O)c2ccc3ccccc3c2)CC1	-7	-4	7	-6	-2	3	x
Cc1ccc(NC(=O)c2ccc(=O)[nH]c2)cc1S(=O)(=O)N1CCCCCC1	7	-3	-15	-10	7	-10	x
COc1ccc(NC(=O)c2coc(C)c2)cc1	-4	-5	3	-2	-2	19*	-1
COc1ccc(NC(=O)C2CCC(=O)N2C(=O)OCc2ccccc2)cc1 (centres undefined)	3	-1	-5	2	8	-5	x
CCCC(CCC)c1nnc(NC(=O)c2ccco2)s1	0	3	-6	-3	5	-1	x
Cc1nn(Cc2noc(C(=O)NCc3ccccn3)n2)c(C)c1Br	-13	1	9	0	7	-4	x
COc1ccc(NC(=O)CCS(=O)(=O)c2ccc3c(c2)oc(=O)n3C)cc1	5	-2	2	5	2	-4	x
Cc1ccc(S(=O)(=O)N/N=C\c2cn(CC(N)=O)c3ccccc23)cc1C	3	3	9	4	7	23*	7
Cc1nc2c(=O)[nH]c(=S)[nH]c2[nH]c1=O	8	x	-1	5	5	-15	x
CCN(CC)C(=O)N1c2ccccc2Sc2ccccc21	-12	-2	7	-2	2	18*	11
Nc1ccc(N=Nc2ccccc2)cc1[N+](=O)[O-]	0	x	12	-3	-3	18*	3
Cc1ccn2c(=O)nc(SCC(=O)N3CCC(Cc4ccccc4)CC3)nc2c1	-10	0	6	-6	8	-4	x
COc1ccccc1NC(=O)NNC(=O)c1ccc(-c2ccccc2)cc1	-5	-3	-12	-17	-1	0	x
CC(C)CN(C(=O)C1CCCCC1)C1CCS(=O)(=O)C1 (centres undefined)	10	-3	11	4	-3	18*	3
COc1cc(C(=O)NCCC2=CCCCC2)ccc1OC1CCN(C(C)=O)CC1	-6	1	3	-1	-1	19*	0
CCCc1nc2ccccc2c(C(=O)OCC(=O)NC2CC2)c1CC	1	0	-3	-5	1	25*	4
N#Cc1c(/N=C/c2cccnc2)sc2c1CCCC2	1	0	6	x	7	22*	-1
COc1cc(/C=C/C(=O)O)cc(S(=O)(=O)NC2CCCC2)c1OC	-23	-2	-3	3	-13	-1	x
Cc1ccn2c(=O)nc(SCC(=O)N3CCN(c4ccccc4)CC3)nc2c1	3	0	2	2	7	18*	6
O=C(Cn1cnc2c(oc3ccccc32)c1=O)c1ccccc1	-7	-2	-1	4	6	18*	-3
Cc1ccc(-c2nnn(CC(=O)N(c3cccc(F)c3)C(C(=O)NC(C)(C)C)c3ccco3)n2)o1 (centres undefined)	-4	-6	-4	-2	7	-4	x
